Compound activity (PubChem)
Lipid droplet – hepatic lipid droplet formation modulation; AML12 mouse hepatocytes, oleate lipid droplets, BODIPY imaging; inhibition, % at 6.5 µM; AID 1656; 240,000 tested, 0.4% active;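 active means lipid droplet intensity inhibited by at least 50%, with more than 500 cells counted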
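Test system: AML12 hepatocytes (mouse); reagent: oleate loading, 100 µM; dosing: one dose, 6.5 µM compound; incubation: overnight exposure; signal: fluorescence imaging, 20x objective, two fields per well; read-out basis: % inhibition of corrected integrated BODIPY droplet signal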
H9c2 TAG inh – inhibitors of triacylglycerol accumulation | H9c2 cells, Nile Red lipid (TAG) fluorescence; cells loaded with 200 µM oleic acid | inhibition, % at 12.5 µM | 230,000 tested, 0.66% active | AID 651582;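 active means pattern-corrected inhibition of lipid staining of at least 50% with the nuclear-stain viability signal not falling by more than 50%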;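 further: 0% = DMSO wells and 100% = triacsin C control wells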
697 NFkB inh – inhibitors of the PMA/ionomycin-induced NF-kB reporter in 697 B cells; 697 B-cell NF-kB luciferase reporter, 16 h; 330,000 tested, 0.33% active; inhibition, % at 4 µM; in the data active means inhibition above about 35%
APP transl inh – APP translation inhibition; SH-SY5Y APP 5'UTR-luciferase reporter, luminescence; inhibition, % at 2 µM; 190,000 tested, 0.82% active;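 active means inhibition above a set limit, derived from the sample mean plus 3 SD, cut at about 45% in these data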
Jurkat NFkB inh – lowers PMA/ionomycin-induced NF-kB signal in Jurkat cells; PMA/ionomycin-induced NF-kB luciferase reporter, luminescence; inhibition, % at 4 µM; 330,000 tested, 0.53% active; AID 435003; in the data active means inhibition above about 50%
aSyn 5UTR inh – MLPCN primary screen, SNCA 5' untranslated region | inhibition, % (tested at 7.5 µM) | 300,000 tested, 0.82% active | AID 1813 | alpha-synuclein 5'UTR reporter, inhibitor activity; in the data active means inhibition above about 60%;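 further: H4 neuroglioblastoma cells stably carrying SNCA 5'UTR luciferase fusion; 0% = DMSO wells and 100% = positive control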
697 NFkB conf – inhibitors of the PMA/ionomycin-induced NF-kB reporter in 697 B cells, retest; shares compounds with 697 NFkB inh; 697 B-cell NF-kB luciferase, 16 h; inhibition, % at 4 µM; 2,000 tested, 35% active; AID 449746; in the data active means inhibition mostly above about 28%, no sharp cut-off; inactive means mostly below about 22%
Numbers without * were called inactive. Shown are actives, neighbours in structure and some others; about 1.9% of the full set was active somewhere.

`N#Cc1ccccc1N/C=C/C(=O)c1ccc(Cl)cc1` gave H9c2 TAG inh -1, 697 NFkB inh -296, Jurkat NFkB inh -143, aSyn 5UTR inh -169 and 697 NFkB conf -177.
For Cc1ccc(/C=C2\SC(=S)N(CCC(=O)NNC(=O)c3ccncc3)C2=O)cc1 the results were Lipid droplet 5, H9c2 TAG inh 9, 697 NFkB inh 44*, Jurkat NFkB inh -5, aSyn 5UTR inh 3 and 697 NFkB conf 31*.
CC(=O)c1ccc(N2CCN(C(=S)Nc3ccc(Cl)c(Cl)c3)CC2)cc1 was read as Lipid droplet -1, H9c2 TAG inh 4, 697 NFkB inh -3, APP transl inh -15, Jurkat NFkB inh 22 and aSyn 5UTR inh -22.
Screening CCOc1cc(/C=C2\CCC/C(=C\c3cc(Cl)c(O)c(OCC)c3)C2=O)cc(Cl)c1O returned H9c2 TAG inh 19, 697 NFkB inh -378, APP transl inh 6, Jurkat NFkB inh 22, aSyn 5UTR inh -329 and 697 NFkB conf -159.
For CCCCNC(=O)C(CC)(ONc1ccccc1C(F)(F)F)c1ccccc1 (stereo unspecified) the results were H9c2 TAG inh 29, 697 NFkB inh 1 and Jurkat NFkB inh 11.
`Cc1cc(NC(=O)CSc2nc(CC(C)(C)C)nc3c2c(=O)n(C)c(=O)n3C)no1` gave Lipid droplet -4, H9c2 TAG inh 12, 697 NFkB inh 4, APP transl inh -6, Jurkat NFkB inh 1 and aSyn 5UTR inh 7.
`COc1ccccc1-c1cnc(C(O)c2c(C)cc(C)cc2C)[nH]1` (stereo unspecified) gave H9c2 TAG inh -1.
Screening CCOC(=O)/C(C#N)=C/c1cc(C)n(-c2ccccc2)c1C returned Lipid droplet 3, H9c2 TAG inh 2, 697 NFkB inh -289, APP transl inh -153, Jurkat NFkB inh -81, aSyn 5UTR inh -58 and 697 NFkB conf -115.
Screening COc1ccc(CC(=O)Nc2ccc(N3CCOCC3)cc2)cc1S(=O)(=O)N1CCOCC1 returned Lipid droplet 0, H9c2 TAG inh -7, 697 NFkB inh 39*, Jurkat NFkB inh 4, aSyn 5UTR inh -4 and 697 NFkB conf -7.
Cc1ccccc1Nc1nc(N)c2ccccc2n1 was read as Lipid droplet -3, H9c2 TAG inh -3, 697 NFkB inh -101, APP transl inh -144, Jurkat NFkB inh -142 and aSyn 5UTR inh -9.
`Cc1c(Cc2ccccc2)c(=O)oc2c(C)c(OCC(=O)NCC3CCC(C(=O)O)CC3)ccc12` (stereo unspecified) gave Lipid droplet -14, 697 NFkB inh 39*, Jurkat NFkB inh -11, aSyn 5UTR inh 8 and 697 NFkB conf 27.
`COc1ccc(NS(=O)(=O)c2cccc(C(=O)NNC(=O)COc3ccccc3)c2)cc1` gave H9c2 TAG inh -4, 697 NFkB inh 4, Jurkat NFkB inh 8 and aSyn 5UTR inh 20.
For Cn1c(=O)n(C)c2cc(NC(=O)CSc3nnc(-c4ccccc4O)n3-c3ccccc3)ccc21 the results were Lipid droplet -4, 697 NFkB inh 36*, APP transl inh 9, Jurkat NFkB inh 7, aSyn 5UTR inh -18 and 697 NFkB conf 41*.
For COC(=O)c1sc(NC(=O)c2cc(-c3ccccc3)nc3ccccc23)c(C#N)c1C the results were H9c2 TAG inh 0, 697 NFkB inh 21, APP transl inh 8, Jurkat NFkB inh -6 and aSyn 5UTR inh 27.
For Cc1ccc(Nc2cc(C)nc(-c3ccccc3)n2)cc1 the results were Lipid droplet -1, 697 NFkB inh -73, Jurkat NFkB inh -80 and aSyn 5UTR inh -124.
`Nc1[nH]nc2nc3ccccc3cc12` gave Lipid droplet 12, H9c2 TAG inh -4, 697 NFkB inh 17, APP transl inh -5, Jurkat NFkB inh -5 and aSyn 5UTR inh -4.
COc1ccc(C)cc1NS(=O)(=O)c1ccc(NC(=O)CN(c2cc([N+](=O)[O-])ccc2C)S(C)(=O)=O)cc1 was read as Lipid droplet 15, 697 NFkB inh 38*, APP transl inh 59*, Jurkat NFkB inh -1, aSyn 5UTR inh 114* and 697 NFkB conf -8.
Screening COc1ccc(OC)c(NC(=O)c2ccc(OCC(=O)N3CCOCC3)c(OC)c2)c1 returned H9c2 TAG inh 0, 697 NFkB inh 14, Jurkat NFkB inh 3 and aSyn 5UTR inh -10.
For COc1ccc(C(=O)N/N=C/c2sc(N3CCOCC3)nc2-c2ccccc2)cc1OC the results were Lipid droplet -4, H9c2 TAG inh 2, 697 NFkB inh 41*, APP transl inh -9, Jurkat NFkB inh 2, aSyn 5UTR inh 16 and 697 NFkB conf 32*.
COc1ccc(CCn2c(NN)nc3c2c(=O)[nH]c(=O)n3C)cc1 was read as Lipid droplet 11, H9c2 TAG inh 35, 697 NFkB inh -1, Jurkat NFkB inh 24 and aSyn 5UTR inh 13.
Cc1ccc(S(=O)(=O)N2CCC(=O)c3ccccc32)cc1 was read as H9c2 TAG inh 0.
For Cc1cc(C(=O)NC2CCCc3c2cnn3-c2cccc(C)c2C)no1 (stereo unspecified) the results were Lipid droplet -2, H9c2 TAG inh -27, 697 NFkB inh inactive, Jurkat NFkB inh -53, aSyn 5UTR inh -118 and 697 NFkB conf inactive.
Screening COc1ccc(NC(=O)Nc2nnc(N3CCC(C)CC3)s2)cc1OC returned Lipid droplet -3, H9c2 TAG inh -4, 697 NFkB inh -23, APP transl inh 27, Jurkat NFkB inh -8 and aSyn 5UTR inh -17.
For Cc1cc(C(=O)CCl)c(C)n1-c1cccc([N+](=O)[O-])c1 the results were Lipid droplet 22, H9c2 TAG inh 17, 697 NFkB inh 40*, APP transl inh -3, Jurkat NFkB inh 4 and 697 NFkB conf 9.
For COc1cc(CN(C2CCCCC2C)S(=O)(=O)c2ccc(S(=O)(=O)NC3CC3)cc2)cc(OC)c1OC (stereo unspecified) the results were Lipid droplet -20, 697 NFkB inh 36*, APP transl inh -15, Jurkat NFkB inh -7, aSyn 5UTR inh 55 and 697 NFkB conf -1.
CCOC(=O)Cc1csc(NC(=S)NC(=O)c2ccc([N+](=O)[O-])cc2)n1 was read as Lipid droplet 7, 697 NFkB inh 17, APP transl inh 13, Jurkat NFkB inh -1 and aSyn 5UTR inh -5.
COC(=O)c1c(NC(=O)Cc2cccs2)sc2c1CCC(C)C2 (stereo unspecified) was read as Lipid droplet -10, 697 NFkB inh -58, APP transl inh -7, Jurkat NFkB inh -52 and aSyn 5UTR inh -33.
Cn1c(=O)c2cc(NC(=O)NCCc3ccccc3)ccc2n1Cc1cccc(C(F)(F)F)c1 was read as H9c2 TAG inh -14.
